The nature of experiment [1]: Inhibition of Synechocystis sp. PCC6803 PDHC-E1 expressed in Escherichia coli BL-21 (DE3) using 6-DCIP and pyruvate incubated for 5 mins. Details: species or system Synechocystis sp. PCC 6803. The procedure, abridged:
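Recombinant Cy-PDHc E1 (E. coli BL-21 (DE3) with GroEL/GroES chaperones, Ni-NTA purified) assayed by DCIP reduction in 50 mM K3PO4 pH 7.2, 0.375 mM DCIP, 0.1 mg/ml enzyme, 200 µM ThDP plus inhibitor, 5 min at 37 °C before saturating pyruvate; IC50 values as means ± SD, n = 3.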

For the next experiment, the system named is Microcystis aeruginosa. Kind of experiment: Growth inhibition of Microcystis aeruginosa FACHB905 incubated for 7 days. In kind it is functional, organism-based. An outline of the steps:
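Cyanobacteria grown in BG11 medium at 28 °C on a 12 h light/12 h dark cycle for 7 days to logarithmic phase. A 1% inoculum was transferred into fresh medium containing compound at different concentrations and cultured 7 days. OD680 was read, then inhibition rate and EC50 were calculated. Values are means, n = 3.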

Experiment [2] has as its system Synechocystis sp. PCC 6803. Kind of experiment: Growth inhibition of Synechocystis sp. PCC6803 incubated for 7 days. In kind it is functional, organism-based.
Experiment [3] concerns Synechocystis sp. PCC 6803. The experiment is described as follows: Inhibition of Synechocystis sp. PCC6803 PDHC-E1 expressed in Escherichia coli BL-21 (DE3) at 100 uM using 6-DCIP and pyruvate incubated for 5 mins relative to untreated control. The procedure, abridged: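 His-tagged Cy-PDHc E1 co-expressed with GroEL/GroES in E. coli BL-21 (DE3), Ni-NTA purified. Mix: 50 mM K3PO4 pH 7.2, 0.375 mM DCIP, 0.1 mg/ml enzyme, 200 µM ThDP, compound 100 μM; preincubated 5 min at 37 °C, reaction started with saturating pyruvate; percent inhibition reported.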

For another experiment, the species on record is Sus scrofa. The experiment is described as follows: Inhibition of porcine PDHc-E1 at 100 uM using MTT and phenazine methosulfate incubated for 3 mins relative to untreated control. An outline of the steps: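 Porcine PDHc E1 activity followed by MTT reduction at 566 nm. Mix: 1.0 mM MgCl2, 0.2 mM ThDP, 0.5 mM MTT, 6.5 mM PMS, 50 mM K3PO4 pH 7.0, 0.75 mg/mL enzyme, compound at 100 μM final; 3 min at 37 °C, then 2 mM sodium pyruvate added to start; percent inhibition reported.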

Where [4] appears, read: Microcystis aeruginosa, FACHB905, 168 h.
Where [5] appears, read: Synechocystis sp. PCC 6803, 168 h.

Some results are limits rather than exact numbers.

Broadly, the IC50 is the concentration at which inhibition is half-maximal. Lower therefore signals inhibition by little substance. One may read the EC50 as the concentration giving half of the maximal effect. Low values mean higher potency in that assay, high ones lower potency in that assay. The term inhibition denotes the relative decrease from the control value, in per cent.

For the compound `Cc1ncc(Cn2cc(COc3ccccc3)nn2)c(N)n1`, the IC50 in experiment [1] was above 100000 nM. The EC50 (in the experiment with Microcystis aeruginosa (setting [4]); in experiment [2] (setting [5])) was above 100000 nM throughout. The compound also came in with an inhibition in experiment [3] of 19%.

Compound `Cc1ncc(Cn2cc(COC(=O)c3ccc([N+](=O)[O-])cc3)nn2)c(N)n1` had an IC50 in experiment [1] of 3570 nM. Further, the EC50 with Microcystis aeruginosa (setting [4]) was 1330 nM; in experiment [2] (setting [5]), 1640 nM. Moreover, the figures for the inhibition (in experiment [3]; in the experiment listed under Sus scrofa) were 95.7% and 13.5%, respectively.

Consider `Cc1ncc(Cn2nnc(COC(=O)c3ccc([N+](=O)[O-])cc3)c2I)c(N)n1`, for which the midpoint of inhibition in experiment [1], the IC50, lay at 1690 nM. Moreover, the concentration for a half-maximal effect (EC50) turned out to be 950 nM with Microcystis aeruginosa (setting [4]) and 1090 nM in experiment [2] (setting [5]). The results for the inhibition (in experiment [3]; in the experiment filed under Sus scrofa) were 99.2% and 10.4%, respectively.

`Cc1ncc(Cn2nnc(COC(=O)c3ccccc3)c2I)c(N)n1` yielded an IC50 in experiment [1] of 1940 nM. Also, the EC50 with Microcystis aeruginosa (setting [4]) was 990 nM; in experiment [2] (setting [5]) it was 1440 nM. For the same compound, the results for the inhibition (in experiment [3]; in the experiment listed under Sus scrofa) were 96.5% and 21%, respectively.

In experiment [1], `Cc1ncc(Cn2cc(COC(=O)c3cccc(Cl)c3)nn2)c(N)n1` showed an IC50 of 3730 nM. In addition, the EC50 in the experiment on Microcystis aeruginosa (setting [4]) amounted to 1290 nM; in experiment [2] (setting [5]), 1810 nM. Further, the inhibition in experiment [3] was 93.2%; in the experiment filed under Sus scrofa, 9.62%.

On to CUPRIC SULFATE, for which the EC50 with Microcystis aeruginosa came out at 1770 nM; in experiment [2] it was 1470 nM.

On to `Cc1ccc(C(=O)OCc2nnn(Cc3cnc(C)nc3N)c2I)cc1`, for which the IC50 in experiment [1] turned out to be 1880 nM. Further, the figures for the EC50 (in the experiment with Microcystis aeruginosa (setting [4]); in experiment [2] (setting [5])) were 850 nM and 1140 nM, respectively. The compound also gave an inhibition in experiment [3] of 97.1%.

`Cc1ncc(Cn2cc(COC(=O)c3ccc(Cl)cc3)nn2)c(N)n1` gave an IC50 in experiment [1] of 3550 nM. Further, the values for the EC50 (in the experiment on Microcystis aeruginosa (setting [4]); in experiment [2] (setting [5])) were 1110 nM and 2250 nM, respectively. The inhibition in experiment [3] was determined as 94.2%.

In turn, `Cc1ncc(Cn2nnc(COC(=O)c3ccc(Cl)cc3)c2I)c(N)n1` returned an IC50 in experiment [1] of 2350 nM. Further, the EC50 in the experiment on Microcystis aeruginosa (setting [4]) stood at 1060 nM; in experiment [2] (setting [5]), 900 nM. In experiment [3], this compound returned an inhibition of 95.6%.

Regarding `Cc1ncc(Cn2cc(COc3ccc([N+](=O)[O-])cc3)nn2)c(N)n1`, in experiment [1], the IC50 was above 100000 nM. Moreover, the EC50 (in the experiment on Microcystis aeruginosa (setting [4]); in experiment [2] (setting [5])) was above 100000 nM throughout. The inhibition in experiment [3] was determined as 8.64%.

`Cc1ncc(Cn2cc(COC(=O)c3ccccc3Cl)nn2)c(N)n1`: the half-inhibitory concentration (IC50) in experiment [1] turned out to be 3370 nM. The 50% effective concentration (EC50) stood at 1430 nM in the experiment with Microcystis aeruginosa (setting [4]) and 2440 nM in experiment [2] (setting [5]). In addition, the figures for the inhibition (in experiment [3]; in the experiment filed under Sus scrofa) were 97.8% and 7.31%, respectively.

`Cc1ncc(Cn2nnc(COC(=O)c3ccccc3Cl)c2I)c(N)n1` gave a half-maximal inhibitory concentration (IC50) in experiment [1] of 1480 nM. Besides, the values for the EC50 (with Microcystis aeruginosa (setting [4]); in experiment [2] (setting [5])) were 900 nM and 1170 nM, respectively. In addition, the inhibition in experiment [3] worked out at 98.9%; in the experiment filed under Sus scrofa it was 9.5%.

The compound `Cc1ncc(Cn2cc(COC(=O)c3ccc(F)cc3)nn2)c(N)n1` displayed an IC50 in experiment [1] of 3880 nM. Moreover, the EC50 in the experiment on Microcystis aeruginosa (setting [4]) is 1220 nM; in experiment [2] (setting [5]) it was 2110 nM. Further, the inhibition in experiment [3] stood at 99.5%; in the experiment listed under Sus scrofa, 17.8%.

In experiment [1], `Cc1ncc(Cn2cc(COc3ccc(F)cc3)nn2)c(N)n1` came in with an IC50 above 100000 nM. For the same compound, the EC50 (with Microcystis aeruginosa (setting [4]); in experiment [2] (setting [5])) was above 100000 nM throughout. Besides, the inhibition in experiment [3] stood at 16.2%.

The compound `Cc1ncc(Cn2cc(COC(=O)c3ccccc3)nn2)c(N)n1` came in with an IC50 in experiment [1] of 3580 nM. Besides, the EC50 in the experiment on Microcystis aeruginosa (setting [4]) was determined as 1170 nM; in experiment [2] (setting [5]), 1660 nM. For the same compound, the inhibition in experiment [3] was found to be 95.5%; in the experiment filed under Sus scrofa it was 15.9%.

`Cc1ncc(Cn2nnc(COC(=O)c3cccc(Cl)c3)c2I)c(N)n1`: the IC50 in experiment [1] was determined as 1790 nM. For the same compound, the EC50 amounted to 740 nM in the experiment on Microcystis aeruginosa (setting [4]) and 1160 nM in experiment [2] (setting [5]). The inhibition in experiment [3] turned out to be 98.7%; in the experiment listed under Sus scrofa it was 5.13%.

With `Cc1ccc(C(=O)OCc2cn(Cc3cnc(C)nc3N)nn2)cc1`, the 50% inhibitory concentration (IC50) in experiment [1] turned out to be 4480 nM. Moreover, the EC50 worked out at 1200 nM with Microcystis aeruginosa (setting [4]) and 1430 nM in experiment [2] (setting [5]). For the same compound, in experiment [3], the inhibition is 95.3%.

In turn, `Cc1ncc(Cn2nnc(COC(=O)c3ccc(F)cc3)c2I)c(N)n1` registered an IC50 in experiment [1] of 1610 nM. For the same compound, the figures for the EC50 (with Microcystis aeruginosa (setting [4]); in experiment [2] (setting [5])) were 780 nM and 840 nM, respectively. Moreover, the inhibition in experiment [3] turned out to be 95.4%; in the experiment listed under Sus scrofa, 15.3%.

Regarding `Cc1ncc(Cn2cc(COc3ccc(Cl)cc3)nn2)c(N)n1`, in experiment [1], the IC50 was above 100000 nM. Further, the EC50 (in the experiment on Microcystis aeruginosa (setting [4]); in experiment [2] (setting [5])) was above 100000 nM each time. The compound also yielded an inhibition in experiment [3] of 29.6%.

The values are drawn from ChEMBL document CHEMBL4390637, “Design, synthesis and biological evaluation of novel inhibitors against cyanobacterial pyruvate dehydrogenase multienzyme complex E1” (Bioorg Med Chem, 2019).
